Assay results reported in ChEMBL document CHEMBL1122338, “Mutagenicity and chemistry of N-nitroso-N-(p-substituted-benzyl)methylamines” (1983).
Values joined by “and” are separate entries in the source; they are usually repeats but may differ in a detail not shown here. Equal entries are not always repeated.

What was measured:
S9 [1] = assay: (§1) Activity expressed as no. of revertants per plate in strain TA1535 with and without hamster S9 cells (3 mg/plate) at the dose of 5 ug; assay type: functional, Cricetulus griseus
S9 [2] = assay: (§2) Activity expressed as no. of revertants per plate in strain TA1535 with hamster S9 cells (3 mg/plate); assay type: functional, Cricetulus griseus
S9 [3] = assay: (§3) Activity expressed as no. of revertants per plate in strain TA1535 with and without hamster S9 cells (3 mg/plate) at the dose of 10 ug; assay type: functional, Cricetulus griseus
S9 [4] = assay: (§4) Activity expressed as no. of revertants per plate in strain TA1535 with and without hamster S9 cells (3 mg/plate) at the dose of 1 ug; assay type: functional, Cricetulus griseus
S9 [5] = assay: (§5) Activity expressed as no. of revertants per plate in strain TA1535 with and without hamster S9 cells (3 mg/plate) at the dose of 2.5 ug; assay type: functional, Cricetulus griseus
S9 [6] = assay: Activity expressed as no. of revertants per plate in strain TA1535 with and without hamster S9 cells (3 mg/plate) at the dose of 25 ug; assay type: functional, Cricetulus griseus
Salmonella typhimurium = assay: Activity expressed as no. of revertants per plate in Salmonella Typhimurium TA1535 with and without hamster S9 cells (3 mg/plate) at the dose of 50 ug; assay type: functional, Salmonella enterica subsp. enterica serovar Typhimurium
S9 [7] = assay: Activity expressed as no. of revertants per plate in strain TA1535 with and without hamster S9 cells (3 mg/plate) at the dose of 1000 ug; assay type: functional, Cricetulus griseus
S9 [8] = assay: Activity expressed as no. of revertants per plate in strain TA1535 with and without hamster S9 cells (3 mg/plate) at the dose of 100 ug; assay type: functional, Cricetulus griseus
S9 [9] = assay: (§6) Activity expressed as no. of revertants per plate in strain TA1535 with and without hamster S9 cells (3 mg/plate) at the dose of 250 ug; assay type: functional, Cricetulus griseus
S9 [10] = assay: (§7) Activity expressed as no. of revertants per plate in strain TA1535 with and without hamster S9 cells (3 mg/plate) at the dose of 500 ug; assay type: functional, Cricetulus griseus
S9 [11] = assay: Activity expressed as no. of revertants per plate in strain TA1535 without hamster S9 cells (3 mg/plate) at the dose of 250 ug; assay type: functional, Cricetulus griseus
In short: (§8)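 Ames plate incorporation test in Salmonella TA1535 (base-pair substitution detector), with or without Aroclor 1254-induced hamster S9 mix (3 mg/plate). Doses span a 10-point range of 1–1000 μg/plate. At least two independent dose-response studies, each on duplicate plates; mean revertants per plate reported. Counts are significant when above twice the historical or twice the current control mean, whichever is greater.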

S9 [12] = assay: Activity expressed as no. of revertants per plate in strain TA1535 without hamster S9 cells (3 mg/plate) at the dose of 50 ug; assay type: functional, Cricetulus griseus; in short: as §8
S9 [13] = assay: as §6; assay type: functional, Cricetulus griseus; in short: as §8; remark: listed apart in the source
S9 [14] = assay: as §5; assay type: functional, Cricetulus griseus; in short: as §8; remark: listed apart in the source
S9 [15] = assay: as §7; assay type: functional, Cricetulus griseus; in short: as §8; remark: listed apart in the source
S9 [16] = assay: as §1; assay type: functional, Cricetulus griseus; in short: as §8; remark: listed apart in the source
S9 [17] = assay: as §2; assay type: functional, Cricetulus griseus; in short: as §8; remark: listed apart in the source
S9 [18] = assay: as §4; assay type: functional, Cricetulus griseus; in short: as §8; remark: listed apart in the source
S9 [19] = assay: as §7; assay type: functional, Salmonella enterica subsp. enterica serovar Typhimurium; in short: as §8
S9 [20] = assay: as §3; assay type: functional, Cricetulus griseus; in short: as §8; remark: listed apart in the source

## CN(Cc1ccc(C#N)cc1)N=O
S9 [1]
  Activity: 29
S9 [2]
  Activity: 21 and 13
S9 [3]
  Activity: 23 and 32
S9 [4]
  Activity: 25 and 14
S9 [5]
  Activity: 26 and 19
S9 [6]
  Activity: 29 and 45

## CN(Cc1ccc([N+](=O)[O-])cc1)N=O
S9 [1]
  Activity: 14 and 11
S9 [2]
  Activity: 13 and 9
S9 [3]
  Activity: 10 and 12
S9 [4]
  Activity: 17 and 11
S9 [5]
  Activity: 18 and 15
S9 [6]
  Activity: 13 and 27

## CN(Cc1ccc(C(=O)O)cc1)N=O
Salmonella typhimurium
  Activity: 8 and 5 and 10 and 7
S9 [1]
  Activity: 13 and 6
S9 [2]
  Activity: 11 and 6
S9 [7]
  Activity: 14 and 9
S9 [8]
  Activity: 13 and 10
S9 [4]
  Activity: 12 and 8
S9 [5]
  Activity: 12 and 6
S9 [9]
  Activity: 15 and 7
S9 [6]
  Activity: 6 and 4
S9 [10]
  Activity: 10 and 8

## CN(Cc1ccccc1)N=O
S9 [1]
  Activity: 15 and 24
S9 [2]
  Activity: 14 and 20
S9 [8]
  Activity: 17 and 44
S9 [3]
  Activity: 12
S9 [4]
  Activity: 14 and 21
S9 [5]
  Activity: 18 and 24
S9 [9]
  Activity: 23 and 58
S9 [6]
  Activity: 18 and 24

## COc1ccc(CN(C)N=O)cc1
Salmonella typhimurium
  Activity: 11 and 26
S9 [1]
  Activity: 15 and 10
S9 [2]
  Activity: 11 and 8
S9 [8]
  Activity: 15 and 44
S9 [3]
  Activity: 24 and 14
S9 [4]
  Activity: 10 and 13
S9 [5]
  Activity: 21 and 19
S9 [9]
  Activity: 56
S9 [6]
  Activity: 18 and 17
S9 [11]
  Activity: 20
S9 [12]
  Activity: 19

## CN(Cc1ccc(F)cc1)N=O
S9 [1]
  Activity: 12 and 10
S9 [2]
  Activity: 14 and 6
S9 [7]
  Activity: 16
S9 [3]
  Activity: 13 and 8
S9 [4]
  Activity: 15 and 8
S9 [5]
  Activity: 16 and 7
S9 [13]
  Activity: 17
S9 [9]
  Activity: 39
S9 [6]
  Activity: 13 and 17
S9 [10]
  Activity: 21 and 50

## CN(Cc1ccc(Cl)cc1)N=O
S9 [2]
  Activity: 13
S9 [14]
  Activity: 18 and 15
S9 [15]
  Activity: 10
S9 [16]
  Activity: 20 and 17
S9 [17]
  Activity: 19
S9 [18]
  Activity: 13 and 9
S9 [19]
  Activity: 913
S9 [20]
  Activity: 12 and 32
